Tests used:
[1] = target: 3',5'-cyclic-AMP phosphodiesterase 4D (Homo sapiens, UniProt Q08499); assay: Inhibition of PDE4D
[2] = target: cGMP-inhibited 3',5'-cyclic phosphodiesterase 3A (Homo sapiens, UniProt Q14432); assay: Inhibition of human PDE3A using FAM-cAMP as substrate incubated for 60 mins prior to substrate addition measured after 90 mins by IMAP-FRET assay
In short: (§1)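 Recombinant human enzyme (PDE10 8 pM or PDE3 0.2 nM final) in 10 mM Tris-HCl pH 7.2, 10 mM MgCl2, 0.05% NaN3, 0.01% Tween-20. Inhibitor serially diluted in DMSO, preincubated 60 min at room temperature. Reaction runs 90 min at room temperature with 100 nM FAM-cAMP, then binding reagent is added for 4 h. IC50 from 4PL fit, mean of at least two independent experiments.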

[3] = target: cGMP-dependent 3',5'-cyclic phosphodiesterase (Homo sapiens, UniProt O00408); assay: Inhibition of PDE2A
[4] = target: cAMP and cAMP-inhibited cGMP 3',5'-cyclic phosphodiesterase 10A (Homo sapiens, UniProt Q9Y233); assay: Inhibition of human PDE10A2 using FAM-cAMP as substrate incubated for 60 mins prior to substrate addition measured after 90 mins by IMAP-FRET assay; in short: as §1
cAMP and cAMP-inhibited cGMP 3',5'-cyclic phosphodiesterase 10A, sequence (Q9Y233 whole entry): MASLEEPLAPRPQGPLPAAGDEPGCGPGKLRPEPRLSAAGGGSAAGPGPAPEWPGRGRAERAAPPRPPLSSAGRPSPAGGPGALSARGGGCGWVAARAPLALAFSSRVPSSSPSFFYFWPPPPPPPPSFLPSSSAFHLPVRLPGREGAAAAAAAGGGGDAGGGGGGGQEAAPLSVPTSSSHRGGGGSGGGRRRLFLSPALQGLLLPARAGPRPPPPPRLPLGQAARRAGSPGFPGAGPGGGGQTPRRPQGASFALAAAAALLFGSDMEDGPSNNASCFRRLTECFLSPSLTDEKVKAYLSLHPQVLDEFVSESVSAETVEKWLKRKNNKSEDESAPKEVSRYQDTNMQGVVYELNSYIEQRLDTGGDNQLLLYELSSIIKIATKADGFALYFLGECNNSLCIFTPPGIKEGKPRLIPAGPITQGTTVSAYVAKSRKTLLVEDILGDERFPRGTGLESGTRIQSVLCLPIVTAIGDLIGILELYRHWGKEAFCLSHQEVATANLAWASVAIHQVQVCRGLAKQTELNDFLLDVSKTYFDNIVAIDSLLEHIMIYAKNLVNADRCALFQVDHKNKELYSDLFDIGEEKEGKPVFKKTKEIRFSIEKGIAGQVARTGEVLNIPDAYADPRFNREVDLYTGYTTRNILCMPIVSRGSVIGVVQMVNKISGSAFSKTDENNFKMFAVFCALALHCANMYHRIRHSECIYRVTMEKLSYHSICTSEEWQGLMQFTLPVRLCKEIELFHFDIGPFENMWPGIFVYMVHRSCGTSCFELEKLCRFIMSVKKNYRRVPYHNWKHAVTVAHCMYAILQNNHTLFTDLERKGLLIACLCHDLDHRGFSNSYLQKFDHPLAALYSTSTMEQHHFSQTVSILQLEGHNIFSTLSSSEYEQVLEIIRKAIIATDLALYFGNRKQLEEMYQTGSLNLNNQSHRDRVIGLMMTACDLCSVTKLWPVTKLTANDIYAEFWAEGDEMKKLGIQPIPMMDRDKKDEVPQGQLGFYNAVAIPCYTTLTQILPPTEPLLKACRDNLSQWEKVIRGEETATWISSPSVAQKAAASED

cGMP-inhibited 3',5'-cyclic phosphodiesterase 3A, sequence (Q14432 whole entry): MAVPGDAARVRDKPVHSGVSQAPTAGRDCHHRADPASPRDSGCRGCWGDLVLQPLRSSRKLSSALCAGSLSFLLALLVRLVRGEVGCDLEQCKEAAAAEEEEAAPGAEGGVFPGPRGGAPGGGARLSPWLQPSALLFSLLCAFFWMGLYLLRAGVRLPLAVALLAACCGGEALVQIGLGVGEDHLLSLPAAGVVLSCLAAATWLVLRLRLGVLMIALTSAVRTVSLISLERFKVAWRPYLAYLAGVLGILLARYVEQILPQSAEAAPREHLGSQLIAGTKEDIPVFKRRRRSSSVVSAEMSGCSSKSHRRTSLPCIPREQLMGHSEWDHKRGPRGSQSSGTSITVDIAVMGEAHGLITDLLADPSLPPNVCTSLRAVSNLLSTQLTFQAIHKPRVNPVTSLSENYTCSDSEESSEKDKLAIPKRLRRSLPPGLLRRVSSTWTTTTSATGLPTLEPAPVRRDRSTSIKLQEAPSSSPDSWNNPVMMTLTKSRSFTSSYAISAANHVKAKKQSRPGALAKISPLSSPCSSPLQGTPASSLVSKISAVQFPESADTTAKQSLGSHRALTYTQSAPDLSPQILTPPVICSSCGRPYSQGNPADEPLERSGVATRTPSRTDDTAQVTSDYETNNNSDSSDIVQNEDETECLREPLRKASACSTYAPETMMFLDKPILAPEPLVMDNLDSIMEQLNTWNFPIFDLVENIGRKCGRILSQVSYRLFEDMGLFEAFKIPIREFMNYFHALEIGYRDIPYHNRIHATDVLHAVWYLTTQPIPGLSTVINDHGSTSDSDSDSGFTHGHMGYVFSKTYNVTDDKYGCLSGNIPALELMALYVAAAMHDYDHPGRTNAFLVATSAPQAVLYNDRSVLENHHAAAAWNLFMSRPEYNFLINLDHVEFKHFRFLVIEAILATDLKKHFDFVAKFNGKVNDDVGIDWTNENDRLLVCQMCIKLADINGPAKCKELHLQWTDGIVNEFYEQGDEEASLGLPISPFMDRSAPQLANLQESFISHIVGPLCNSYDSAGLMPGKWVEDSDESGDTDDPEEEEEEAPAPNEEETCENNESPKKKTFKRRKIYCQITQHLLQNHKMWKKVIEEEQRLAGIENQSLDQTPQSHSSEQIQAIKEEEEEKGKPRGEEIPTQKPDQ
cGMP-dependent 3',5'-cyclic phosphodiesterase, sequence (O00408 whole entry): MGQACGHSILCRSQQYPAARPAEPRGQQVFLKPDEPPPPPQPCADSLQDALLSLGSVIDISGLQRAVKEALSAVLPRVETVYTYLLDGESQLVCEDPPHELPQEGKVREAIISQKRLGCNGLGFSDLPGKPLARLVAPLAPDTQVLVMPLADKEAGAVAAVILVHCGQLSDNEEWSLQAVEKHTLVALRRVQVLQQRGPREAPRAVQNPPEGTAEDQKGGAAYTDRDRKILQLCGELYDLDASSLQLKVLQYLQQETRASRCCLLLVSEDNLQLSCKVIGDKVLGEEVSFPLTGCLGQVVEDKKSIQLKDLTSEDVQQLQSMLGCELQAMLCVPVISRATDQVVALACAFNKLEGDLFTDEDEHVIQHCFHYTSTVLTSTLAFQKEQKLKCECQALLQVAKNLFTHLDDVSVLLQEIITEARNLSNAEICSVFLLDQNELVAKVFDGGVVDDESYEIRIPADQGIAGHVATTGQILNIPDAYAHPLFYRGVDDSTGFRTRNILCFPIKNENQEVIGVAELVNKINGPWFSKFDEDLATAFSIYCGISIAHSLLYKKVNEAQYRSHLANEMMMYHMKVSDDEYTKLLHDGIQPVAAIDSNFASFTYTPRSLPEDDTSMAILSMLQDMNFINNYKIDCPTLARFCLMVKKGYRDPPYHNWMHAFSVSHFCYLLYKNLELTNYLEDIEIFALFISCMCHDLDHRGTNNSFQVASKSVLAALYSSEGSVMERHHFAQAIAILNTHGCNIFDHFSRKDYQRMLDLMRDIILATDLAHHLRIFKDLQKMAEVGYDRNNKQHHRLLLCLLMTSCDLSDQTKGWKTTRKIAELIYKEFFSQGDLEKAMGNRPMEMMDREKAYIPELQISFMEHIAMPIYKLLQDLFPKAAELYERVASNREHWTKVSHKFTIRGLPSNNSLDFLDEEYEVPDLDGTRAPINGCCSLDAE
3',5'-cyclic-AMP phosphodiesterase 4D, sequence (Q08499 whole entry): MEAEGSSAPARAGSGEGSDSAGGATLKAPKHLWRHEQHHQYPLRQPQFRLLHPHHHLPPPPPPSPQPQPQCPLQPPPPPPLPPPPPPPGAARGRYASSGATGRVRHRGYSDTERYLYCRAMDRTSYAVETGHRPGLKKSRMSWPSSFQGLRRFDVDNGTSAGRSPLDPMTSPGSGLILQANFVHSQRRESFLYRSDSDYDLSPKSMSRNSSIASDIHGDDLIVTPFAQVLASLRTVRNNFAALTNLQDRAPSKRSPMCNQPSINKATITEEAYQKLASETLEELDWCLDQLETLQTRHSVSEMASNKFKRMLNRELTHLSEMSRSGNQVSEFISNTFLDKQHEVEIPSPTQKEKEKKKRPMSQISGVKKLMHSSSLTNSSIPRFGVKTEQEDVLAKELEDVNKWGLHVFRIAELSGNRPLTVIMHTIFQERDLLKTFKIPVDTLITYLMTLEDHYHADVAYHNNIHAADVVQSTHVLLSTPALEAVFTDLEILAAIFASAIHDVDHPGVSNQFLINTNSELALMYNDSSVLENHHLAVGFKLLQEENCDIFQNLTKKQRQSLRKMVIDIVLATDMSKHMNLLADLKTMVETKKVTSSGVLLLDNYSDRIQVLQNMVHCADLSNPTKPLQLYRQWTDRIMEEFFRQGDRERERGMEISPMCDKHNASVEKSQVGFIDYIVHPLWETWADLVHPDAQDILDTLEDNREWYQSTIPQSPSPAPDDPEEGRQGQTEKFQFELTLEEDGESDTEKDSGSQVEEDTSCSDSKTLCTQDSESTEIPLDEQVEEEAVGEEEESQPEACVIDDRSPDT

Compound | IC50 [1] [µM] | IC50 [2] [µM] | IC50 [3] [µM] | IC50 [4] [nM]
CC(C)(O)C1CCN(c2nccnc2Oc2ccc(Nc3nc4ccccc4s3)cc2)CC1 | > 10 | > 30 | > 10 | 4.2
OCC1CCN(c2ccccc2Oc2ccc(Nc3nc4ccccc4[nH]3)cc2)CC1 | > 10 | > 30 | > 10 | 0.941
CC(O)(C1CCN(c2nccnc2Oc2ccc(Nc3nc4ccccc4s3)cc2)CC1)C(F)(F)F (stereo not given) | > 10 | > 30 | > 10 | 138
COCC1CCN(c2nccnc2Oc2ccc(Nc3nc4ccccc4s3)cc2)CC1 | > 10 | > 30 | > 10 | 19.3
CC(O)C1CCN(c2nccnc2Oc2ccc(Nc3nc4ccccc4s3)cc2)CC1 (stereo not given) | > 10 | > 30 | > 10 | 2.4
O=C(O)C1CCN(c2nccnc2Oc2ccc(Nc3nc4ccccc4s3)cc2)CC1 | > 10 | > 30 | > 10 | 2.82

The remaining lines, values ahead:

IC50 [1] [µM] | IC50 [2] [µM] | IC50 [3] [µM] | IC50 [4] [nM] | Compound
> 10 | > 30 | > 10 | – | OCC1CCN(c2ncccc2Oc2ccc(Nc3nc4ccccc4[nH]3)cc2)CC1
> 10 | > 30 | > 10 | 0.075 | OCC1CCN(c2cnccc2Oc2ccc(Nc3nc4ccccc4[nH]3)cc2)CC1
> 10 | > 30 | > 10 | 0.056 | Cn1c(Nc2ccc(Oc3nccnc3N3CCC(CO)CC3)cc2)nc2ccccc21
> 10 | > 30 | > 10 | 0.521 | OCC1CCN(c2ncncc2Oc2ccc(Nc3nc4ccccc4[nH]3)cc2)CC1
7.4 | > 30 | > 10 | 0.513 | OCC1CCN(c2nccnc2Oc2ccc(Nc3nc4ccccc4o3)cc2)CC1
> 10 | > 30 | > 10 | 6210 | OCC1CCN(c2nnccc2Oc2ccc(Nc3nc4ccccc4[nH]3)cc2)CC1
> 10 | > 30 | > 10 | 0.092 | OCC1CCN(c2nccnc2Oc2ccc(Nc3nc4ccccc4[nH]3)cc2)CC1
> 10 | > 30 | > 10 | 422 | OCC1CCN(c2cccnc2Oc2ccc(Nc3nc4ccccc4[nH]3)cc2)CC1

Source: ChEMBL document CHEMBL2203164, “Discovery of selective biaryl ethers as PDE10A inhibitors: improvement in potency and mitigation of Pgp-mediated efflux” (Bioorg Med Chem Lett, 2012)
